Source: ChEMBL document CHEMBL4732199, “Potent and orally bioavailable CDK8 inhibitors: Design, synthesis, structure-activity relationship analysis and biological evaluation” (Eur J Med Chem, 2021)
The source made the active and inactive calls. No cut-off for these calls is given here.

Legend:
MOLM-13 = test: Growth inhibition human MOLM-13 cells after 72 hrs by resazurin or MTT assay; format: functional
Outline: (§1)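 Tumour cell lines kept in RPMI-1640, DMEM or MEM with 10% FBS at 37 °C, 5% CO2, mycoplasma-free. Exposure lasted 72 h. Viability was read by MTT for adherent solid-tumour lines and by resazurin for suspension leukaemia lines. GI50 came from nonlinear regression, given as mean ± standard deviation of at least two replicates unless stated otherwise.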

COLO 205 = test: Growth inhibition human COLO 205 cells after 72 hrs by resazurin or MTT assay; format: functional; outline: as §1
[1] = Tmax in Sprague-Dawley rat at 5 mg/kg, iv measured up to 24 hrs by LC-MS/MS analysis; format: ADME, organism-based; conditions: in vivo
[2] = target: Glycogen synthase kinase-3 beta (Homo sapiens, UniProt P49841); test: Inhibition of human GSKbeta H350L mutant (2 to 3nd residues) using YRRAAVPPSPSLSRHSSPHQS(p) EDEEE as substrate incubated for 40 mins in presence of [gamma-33P]-ATP by scintillation counting method
Glycogen synthase kinase-3 beta, sequence (P49841 whole entry): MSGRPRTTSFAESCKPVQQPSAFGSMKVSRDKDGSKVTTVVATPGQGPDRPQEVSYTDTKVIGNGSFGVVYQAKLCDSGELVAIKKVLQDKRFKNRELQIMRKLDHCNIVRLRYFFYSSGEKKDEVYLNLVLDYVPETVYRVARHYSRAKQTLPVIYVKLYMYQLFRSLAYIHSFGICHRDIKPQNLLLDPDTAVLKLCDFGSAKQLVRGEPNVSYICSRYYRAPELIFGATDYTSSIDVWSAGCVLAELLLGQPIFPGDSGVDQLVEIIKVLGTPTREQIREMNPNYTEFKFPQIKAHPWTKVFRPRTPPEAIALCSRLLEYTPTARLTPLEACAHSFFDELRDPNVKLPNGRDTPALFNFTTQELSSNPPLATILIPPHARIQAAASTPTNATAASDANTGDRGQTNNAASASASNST
Outline: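 Outsourced radioisotope (HotSpot) kinase assay run by a contract lab, with ATP at the kinase's Km(ATP). The IC50 was converted to an apparent Ki by the Cheng-Prusoff equation, Ki = IC50/(1+[ATP]/Km(ATP)), using the experimentally determined Km(ATP).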

[3] = Toxicity in BALB/c mouse assessed as increase in CD3-T cells at 70 mg/kg, po administered once daily for 7 days and measured on day 15 by flow cytometric analysis; format: organism-based; conditions: in vivo, 168 h, time 7 day
A2780 = test: Growth inhibition human A2780 cells after 72 hrs by resazurin or MTT assay; format: functional; outline: as §1
[4] = Toxicity in BALB/c mouse assessed as dendritic cells at 70 mg/kg, po administered once daily for 7 days and measured on day 15 by flow cytometric analysis; format: organism-based; conditions: in vivo, 168 h, time 7 day
THP-1 = test: Growth inhibition human THP1 cells after 72 hrs by resazurin or MTT assay; format: functional; outline: as §1
MDA-MB-231 = test: Growth inhibition human MDA-MB-231 cells after 72 hrs by resazurin or MTT assay; format: functional; outline: as §1
[5] = Toxicity in BALB/c mouse assessed as neutrophils at 70 mg/kg, po administered once daily for 7 days and measured on day 15 by flow cytometric analysis; format: organism-based; conditions: in vivo, 168 h, time 7 day
[6] = Half life in Sprague-Dawley rat at 5 mg/kg, iv measured up to 24 hrs by LC-MS/MS analysis; format: ADME, organism-based; conditions: in vivo
[7] = Cmax in Sprague-Dawley rat at 20 mg/kg, po measured up to 24 hrs by LC-MS/MS analysis; format: ADME, organism-based; parameters: route oral, dose 20 mg/kg, time <=24; conditions: in vivo
PANC-1 = test: Growth inhibition human PANC-1 cells after 72 hrs by resazurin or MTT assay; format: functional; outline: as §1
[8] = Growth inhibition human WI38 cells after 72 hrs by resazurin or MTT assay; format: cell-based; conditions: WI-38 cells
[9] = Cmax in BALB/c mouse at 10 mg/kg, po measured up to 24 hrs by LC-MS/MS analysis; conditions: in vivo
[10] = test system: Glycogen synthase kinase-3 beta (Homo sapiens), P49841 [UNDEFINED MUTATION]; test: Inhibition of human GSKbeta H350L mutant (2 to 3nd residues) at 1 uM using YRRAAVPPSPSLSRHSSPHQS(p) EDEEE as substrate incubated for 40 mins in presence of [gamma-33P]-ATP by scintillation counting method relative to control
Glycogen synthase kinase-3 beta (Homo sapiens), P49841 [UNDEFINED MUTATION], sequence (P49841 whole entry, looked up, stated change not applied): as the sequence (P49841 whole entry) above
Outline: (§2)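 Single-point screen of residual kinase activity (%) at 1 µM compound. Run as a contract radiometric [γ-33P]-ATP kinase assay, either the KinaseProfiler service or the HotSpot assay. ATP was set at the experimentally determined Km(ATP) of each kinase.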

[11] = target: Cyclin-dependent kinase 5/CDK5 activator 1 (Homo sapiens) (UniProt Q00535+Q15078); test: Inhibition of CDK5/p35 (unknown origin) at 1 uM; format: protein-complex assay
Cyclin-dependent kinase 5/CDK5 activator 1 (Homo sapiens), sequence (Q00535 whole entry): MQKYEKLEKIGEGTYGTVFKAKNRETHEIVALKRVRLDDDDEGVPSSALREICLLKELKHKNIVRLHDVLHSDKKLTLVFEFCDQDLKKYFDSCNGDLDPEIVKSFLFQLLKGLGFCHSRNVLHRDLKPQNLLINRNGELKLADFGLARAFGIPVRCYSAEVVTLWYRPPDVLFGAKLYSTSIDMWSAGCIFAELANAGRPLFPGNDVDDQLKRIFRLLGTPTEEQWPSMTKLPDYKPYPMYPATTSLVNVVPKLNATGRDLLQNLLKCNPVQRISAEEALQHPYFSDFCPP
Cyclin-dependent kinase 5/CDK5 activator 1 (Homo sapiens), sequence (Q15078 99-307 partner limits assumed): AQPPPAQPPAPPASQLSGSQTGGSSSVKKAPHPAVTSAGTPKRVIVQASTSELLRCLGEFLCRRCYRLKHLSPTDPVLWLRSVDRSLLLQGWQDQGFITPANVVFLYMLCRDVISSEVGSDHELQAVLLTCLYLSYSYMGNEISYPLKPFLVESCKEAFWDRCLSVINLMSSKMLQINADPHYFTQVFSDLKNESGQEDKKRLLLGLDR
Outline: (§3)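 Residual activity of each kinase with compound at 1 µM, measured in a contracted radioisotope-based kinase profiling assay and expressed as % kinase activity remaining.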

[12] = target: Cyclin-dependent kinase 1/cyclin B1 (Homo sapiens) (UniProt P06493+P14635); test: Inhibition of CDK1/cyclin-B (unknown origin) at 1 uM relative to control; format: protein-complex assay; outline: as §3
Cyclin-dependent kinase 1/cyclin B1 (Homo sapiens), sequence (P06493 whole entry, looked up): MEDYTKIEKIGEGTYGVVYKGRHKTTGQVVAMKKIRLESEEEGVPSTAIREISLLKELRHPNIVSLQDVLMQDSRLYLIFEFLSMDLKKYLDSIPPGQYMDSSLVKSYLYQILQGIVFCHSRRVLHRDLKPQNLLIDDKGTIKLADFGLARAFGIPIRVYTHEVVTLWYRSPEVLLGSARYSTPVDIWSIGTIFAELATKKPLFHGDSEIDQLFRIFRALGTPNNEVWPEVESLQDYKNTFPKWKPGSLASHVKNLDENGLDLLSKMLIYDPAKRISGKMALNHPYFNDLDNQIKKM
Cyclin-dependent kinase 1/cyclin B1 (Homo sapiens), sequence (P14635 whole entry, looked up): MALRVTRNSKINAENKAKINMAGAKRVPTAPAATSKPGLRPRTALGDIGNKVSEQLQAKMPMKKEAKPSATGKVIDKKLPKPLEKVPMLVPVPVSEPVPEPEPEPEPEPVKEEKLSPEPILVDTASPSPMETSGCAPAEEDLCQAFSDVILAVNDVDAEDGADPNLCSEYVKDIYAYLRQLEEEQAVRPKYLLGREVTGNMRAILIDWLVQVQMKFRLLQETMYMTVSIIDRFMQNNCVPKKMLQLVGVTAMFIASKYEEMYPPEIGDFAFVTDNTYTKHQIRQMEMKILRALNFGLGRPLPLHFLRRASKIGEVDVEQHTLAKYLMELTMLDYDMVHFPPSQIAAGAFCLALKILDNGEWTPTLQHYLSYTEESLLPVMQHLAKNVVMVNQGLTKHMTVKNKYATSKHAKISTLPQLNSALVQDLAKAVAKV

[13] = Half life in BALB/c mouse at 10 mg/kg, po measured up to 24 hrs by LC-MS/MS analysis; conditions: in vivo
[14] = Toxicity in BALB/c mouse assessed as increase in body weight at 70 mg/kg, po administered once daily for 7 days and measured on day 15 relative to control; format: organism-based; conditions: in vivo, 168 h, time 7 day
[15] = Oral bioavailability in BALB/c mouse at 10 mg/kg measured up to 24 hrs by LC-MS/MS analysis; conditions: in vivo
[16] = target: CDK9/cyclin T1 (Homo sapiens) (UniProt O60563+P50750); test: Inhibition of CDK9/Cyclin T1 (unknown origin) at 1 uM relative to control; format: protein-complex assay; outline: as §3
[17] = Toxicity in BALB/c mouse assessed as loss of ground substance at 70 mg/kg, po administered once daily for 7 days and measured on day 15; format: organism-based; conditions: in vivo, 168 h, time 7 day
[18] = target: CDK6/cyclin D3 (Homo sapiens) (UniProt P30281+Q00534); test: Inhibition of CDK6/cyclin-D3 (unknown origin) at 1 uM; format: protein-complex assay; outline: as §3
[19] = Inhibition of CYP4501A in human liver microsomes using ethoxyresorufin O-deethylation as substrate by LC-MS/MS analysis
[20] = target: CDK18/Cyclin Y (Homo sapiens) (UniProt Q07002+Q8ND76); test: Inhibition of CDK18/Cyclin Y (unknown origin) at 1 uM; format: protein-complex assay; outline: as §3
[21] = Dissociation constant, pKa of the compound by UV spectrometric titration method; format: physicochemical
[22] = Toxicity in BALB/c mouse assessed as disordered chondrocyte columns at 70 mg/kg, po administered once daily for 7 days and measured on day 15; format: organism-based; conditions: in vivo, 168 h, time 7 day
[23] = target: Cyclin-dependent kinase 4/cyclin D1 (Homo sapiens) (UniProt P11802+P24385); test: Inhibition of CDK4/cyclin-D1 (unknown origin) at 1 uM; format: protein-complex assay; outline: as §3
[24] = target: Cyclin-dependent kinase 1/cyclin B1 (Homo sapiens, UniProt P06493); test: Inhibition of CDK1/cyclin-B (unknown origin); format: protein-complex assay
Cyclin-dependent kinase 1/cyclin B1, sequence (P06493 whole entry): as the sequence (P06493 whole entry, looked up) above
Cyclin-dependent kinase 1/cyclin B1, sequence (P14635 whole entry, further chain): as the sequence (P14635 whole entry, looked up) above
Outline: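 IC50 measured in a contracted radiometric kinase assay with ATP at the experimentally determined Km(ATP) of each kinase. Apparent Ki was derived by Cheng-Prusoff: Ki = IC50/(1+[ATP]/Km(ATP)).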

[25] = target: Protein kinase C theta type (Homo sapiens, UniProt Q04759); test: Inhibition of human full length PKCtheta at 1 uM using histone H1 as substrate incubated for 40 mins in presence of [gamma-33P]-ATP by scintillation counting method relative to control; outline: as §2
Protein kinase C theta type, sequence (Q04759 whole entry, looked up): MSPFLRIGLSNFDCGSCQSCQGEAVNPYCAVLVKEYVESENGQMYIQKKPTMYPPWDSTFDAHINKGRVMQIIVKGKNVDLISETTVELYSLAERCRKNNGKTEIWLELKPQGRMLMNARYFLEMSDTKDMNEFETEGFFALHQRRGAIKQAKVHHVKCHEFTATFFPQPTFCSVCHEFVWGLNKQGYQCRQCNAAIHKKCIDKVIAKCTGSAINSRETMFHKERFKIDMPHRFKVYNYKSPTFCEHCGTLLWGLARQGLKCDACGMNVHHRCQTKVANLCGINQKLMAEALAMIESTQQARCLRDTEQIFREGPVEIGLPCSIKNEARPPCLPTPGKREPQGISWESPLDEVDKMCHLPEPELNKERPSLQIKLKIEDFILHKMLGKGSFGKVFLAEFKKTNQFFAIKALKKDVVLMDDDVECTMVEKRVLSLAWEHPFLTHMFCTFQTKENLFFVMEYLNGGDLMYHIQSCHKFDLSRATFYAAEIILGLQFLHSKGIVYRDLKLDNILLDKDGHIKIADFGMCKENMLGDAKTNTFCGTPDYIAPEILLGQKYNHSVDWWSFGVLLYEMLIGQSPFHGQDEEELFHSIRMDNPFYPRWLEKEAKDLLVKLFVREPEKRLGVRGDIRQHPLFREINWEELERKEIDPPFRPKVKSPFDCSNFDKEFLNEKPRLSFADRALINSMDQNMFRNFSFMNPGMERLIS

[26] = Half life in BALB/c mouse at 2 mg/kg, iv measured up to 24 hrs by LC-MS/MS analysis; conditions: in vivo
[27] = target: Cyclin-dependent kinase 14/Cyclin-Y (Homo sapiens) (UniProt O94921+Q8ND76); test: Inhibition of CDK14/Cyclin Y (unknown origin) at 1 uM; format: protein-complex assay; outline: as §3

Compound | GI50 (MOLM-13) | GI50 (COLO 205) | Tmax [1] | Ki [2] | Activity [3] | GI50 (A2780) | Activity [4] | GI50 (THP-1) | GI50 (MDA-MB-231) | Activity [5] | half-life [6] | Cmax [7] | GI50 (PANC-1) | GI50 at 72 h [8] | other results
Cn1cc(-c2ccc(-c3cncc(Cl)c3N3CCC4(CCNC4=O)CC3)cc2)cn1 | 2.8 µM | 37.7 µM | 4.2 min | 0.345 µM | Toxic | 35.9 µM | Non-Toxic | > 50 µM | 29.9 µM | Non-Toxic | 64.8 min | 4.06 µM | 0.55 µM | > 50 µM | –
O=C1NCCC12CCN(c1c(Cl)cncc1-c1cc3ccccc3o1)CC2 | 6.18 µM | > 50 µM | 2.4 min | 0.004 µM | Toxic | 21.4 µM | Non-Toxic | > 50 µM | 40.7 µM | Non-Toxic | 54 min | 2.77 µM | > 50 µM | 48.1 µM | Cmax [9]: 5.01 µM; inhibition [10]: > 50%; inhibition [11]: inactive; inhibition [12]: > 50%; half-life [13]: 66.6 min; Activity [14]: 12%; bioavailability [15]: 33%; inhibition [16]: > 50%; Activity [17]: Toxic; inhibition [18]: inactive; IC50 [19]: 7.7 µM; inhibition [20]: inactive; pKa [21]: 4.9; Activity [22]: Toxic; inhibition [23]: inactive; Ki [24]: 1.89 µM; inhibition [25]: > 50%; half-life [26]: 20.4 min; inhibition [27]: inactive
